T cruzi inh: T. cruzi replication inhibition; T. cruzi beta-gal in NIH3T3, luminescence, 90 h; inhibition, % (no concentration beside the values); actives 1.4% (n = 300,000);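 active = mean inhibition across valid replicates above about 55%, limit read from the data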;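 note: signal also drops with host cell toxicity which is not excluded here; 0% = plate median of DMSO wells and 100% = zero luminescence signal; higher percent means less beta-gal luminescence so fewer parasites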
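Read-out: Parasite load inhibition, % | Test system: Mouse NIH/3T3 fibroblasts infected with β-gal-expressing T. cruzi Tulahuen C4 | Amount: 5,000 cells/well | Medium: DMEM, 2% fetal bovine serum | Signal: GalScreen β-gal luminescence, detergent lysis, 60 min | Timing: 3 h attach, ≥90 h co-culture | Also added: Tulahuen C4 trypomastigotes, 5000/well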
Lmaj promast: inhibitors of Leishmania major promastigote growth | AID 1063 | actives 9% (n = 200,000) | Leishmania major promastigotes, resazurin fluorescence viability | inhibition, % at 10 µM; in the data active = inhibition above about 50%;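 note: promastigotes grown with compound for 44 hours at 28 °C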
NALP1 inh: inhibitors of NALP1 inflammasome in yeast. S. cerevisiae NALP1/ASC/caspase-1 growth, X-gal OD620, 72 h. inhibition, % at 10 µM. actives 0.61% (n = 280,000). AID 2071; in the data active = inhibition mostly above about 24%, no sharp cut-off; inactive = mostly below about 32%
PolyA inhibitor: inhibitors of polyadenylation in S. cerevisiae; S. cerevisiae SKY197-pL101 polyadenylation reporter, beta-gal luminescence; efflux-impaired pdr1/pdr3 knockout yeast; score 100 = 6 SD above DMSO; activity score, % at 12 µM; actives 0.02% (n = 300,000); AID 1875;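 active = lowest replicate activity score at least 50, where 100 means six control SD above control mean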;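 note: yeast exposed to compound for 9 h at 30 °C; higher score means more reporter readthrough which indicates perturbed polyadenylation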
NALP3 yeast inh: inhibitors of NALP3 inflammasome in yeast | Yeast reconstituted NLRP3/ASC/caspase-1, beta-gal luminescence, 24 h | inhibition, % at 10 µM | actives 0.39% (n = 330,000) | AID 2825;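 active = inhibition of 50% or more; inactive = inhibition below 50%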;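 note: plate controls were induced DMSO wells for no effect and uninduced yeast grown without galactose for full effect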
Calb FLC: affects C. albicans growth with fluconazole. C. albicans CaCi-2 + fluconazole, Alamar Blue growth, 48 h. growth inhibition, % (concentration not given with the values). AID 1979. actives 0.57% (n = 300,000);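 active = growth inhibition above about 58% in most replicates, limit read from the data, passing the limit was not always enough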;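 note: all wells also contain fluconazole at 8 µg/ml as a sub-toxic cotreatment; 0% = median of DMSO wells and 100% = median of geldanamycin control wells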
Starred values were filed as active, the others as inactive; ? = inconclusive; . = no result shown. The sample as a whole holds a higher share of hits than the screen did.

SMILES | T cruzi inh | Lmaj promast | NALP1 inh | PolyA inhibitor | NALP3 yeast inh | Calb FLC
O=C(Nc1ccc(Cl)c(Cl)c1)N1CCCCCC1 | -8.0 | . | 29.5 | -9.9 | 24.2 | 3.3
CC1CCN(S(=O)(=O)c2ccc(NC(=O)CN3C(=O)NC(C)(c4ccccc4)C3=O)cc2)CC1 (configuration not stated) | 3.0 | . | . | 8.2 | 15.7 | -2.2
COc1ccc(N2CCN(C(=O)c3cc(S(=O)(=O)N4CCCCCC4)ccc3OC)CC2)cc1 | . | . | . | . | 4.0 | .
Cc1cccc(NC(=S)NC2CC3CCCC(C2)N3Cc2ccccc2)c1C (configuration not stated) | -1.0 | 86.8* | 13.6 | -5.0 | 18.0 | -9.3
O=[N+]([O-])c1c(Nc2ccccn2)cc(Cl)c2nonc12 | 59.8* | . | . | -98.9 | 39.2 | -5.5
COC(=O)c1c[nH]n2c(=O)c(Cc3ccc(F)cc3Cl)c(C)nc12 | -4.0 | 28.1 | -0.9 | 0.1 | -2.1 | 96.7*
Cc1ccc(C(C(=O)NC(C)(C)C)N(Cc2ccccc2)C(=O)c2snc(C(N)=O)c2N)o1 (configuration not stated) | 21.0 | 54.5* | 0.1 | 19.0 | 2.3 | 20.2
CCN(CC#CCC(O)(c1ccccc1)C1CCCC1)C(C)C (configuration not stated) | 19.3 | 67.5* | 16.5 | 14.0 | 17.3 | 12.6
CSc1cccc(NS(=O)(=O)c2ccc3c(c2)NC(=O)C(C)C(=O)N3)c1 (configuration not stated) | -31.0 | . | -5.1 | 2.0 | -1.0 | 0.9
Cc1ccc(C)c2[nH]c(=O)c(CN(Cc3ccc4c(c3)OCO4)Cc3nnnn3Cc3ccco3)cc12 | 29.2 | 58.5* | 14.7 | 1.0 | 2.5 | 0.4
C(=N\Nc1nc2ccccc2[nH]1)/c1ccccc1 | -4.1 | 46.7 | -5.6 | 2.5 | 7.4 | -3.5
Cc1cc(=O)nc2c3ccccc3n(C(C)C(=O)Nc3c(F)c(F)c(F)c(F)c3F)n12 (configuration not stated) | 14.7 | 1.5 | -5.6 | -0.7 | 6.2 | -25.1
CC(C)[C@H](NC(=O)c1ccc(Cl)c([N+](=O)[O-])c1)C(=O)NCc1ccc(F)cc1 | -7.5 | -2.4 | 22.0 | ? | 6.5 | -3.2
CCCCCCCc1nc2nc(C)c(Br)c(=O)n2[nH]1 | -2.9 | . | -6.2 | 1.8 | -0.2 | -2.3
COc1ccc2c(c1)c1ccccc1n2C | -8.7 | -5.6 | . | 11.5 | -23.1 | 1.9
COc1ccc(CNC(=O)CN(C(=O)CCC(=O)Nc2ccccn2)c2cccc(C)c2)cc1 | 30.8 | 50.2* | -8.2 | -2.0 | 17.5 | -0.5
COc1ccc(Cl)cc1NC(=O)CN(C)CC(=O)Nc1c(C)n(C)n(-c2ccccc2)c1=O | . | . | . | . | 6.1 | .
O=C(O)/C=C/C(=O)Nc1ccc(C2(c3ccc(NC(=O)/C=C/C(=O)O)cc3)c3ccccc3-c3ccccc32)cc1 | -4.0 | . | 1.7 | 2.6 | 14.6 | 3.7
COc1ccc(C2=C(Nc3ccc(C)cc3)c3ccccc3C2=O)cc1 | 22.2 | 63.9* | 19.3 | 0.1 | 10.6 | 29.0
COc1ccc(/C=N/OCC(=O)Nc2nc3ccccc3s2)cc1 | 2.5 | -4.6 | 29.8 | 19.5 | 41.3 | 107.8*
COc1ccc(-c2cc3nc(C)c(CCC(=O)NCc4ccc(F)cc4)c(C)n3n2)c(OC)c1 | 59.8* | 92.8* | -2.0 | 12.0 | 6.4 | -31.3
Cc1ccc(OCC(=O)NCC(=O)Nc2ccc(F)cc2)c([N+](=O)[O-])n1 | -13.6 | 50.2* | 27.3 | 4.5 | -2.2 | 26.0
CCOc1ncccc1C(=O)Nc1c(C)n(C)n(-c2ccccc2)c1=O | -1.8 | . | 14.9 | 8.5 | 18.6 | -3.6
O=C(Nc1cc(Cl)ccc1Oc1ccccc1)c1ccccc1F | 15.1 | 1.8 | 8.1 | -69.6 | -10.3 | -42.7
O=C(COC(=O)c1cc(=O)[nH]c2ccc(Br)cc12)c1ccccc1 | -6.9 | 7.3 | -7.4 | -0.5 | 25.8 | 21.9
SMILES | T cruzi inh | Lmaj promast | NALP1 inh | PolyA inhibitor | NALP3 yeast inh | Calb FLC
Cc1ccc(C)c(NC(=S)N2CCC(N(C)CC3CCCO3)CC2)c1 (configuration not stated) | -2.5 | 90.9* | 7.7 | 19.5 | -1.4 | -0.8
CC(=O)Nc1ccc(-c2csc(NC(=O)Cc3cccc(F)c3)n2)cc1 | 11.9 | . | 17.6 | -3.1 | -7.5 | -3.6
COc1cccc2c(N/N=C/c3ccc(O)c(O)c3)cc(C)nc12 | 1.5 | . | -4.3 | 4.0 | 25.1 | 21.3
CC(=O)N1CCc2c(sc(NC(=O)c3ccc([N+](=O)[O-])o3)c2C#N)C1 | -18.3 | 98.0* | -3.8 | -9.4 | . | 11.1
C[C@H](CO)N1C[C@H](C)[C@@H](CN(C)S(=O)(=O)c2cccs2)Oc2c(NS(=O)(=O)c3ccc(F)cc3)cccc2C1=O | . | . | . | . | 5.5 | .
Cc1ccc(C(=O)N2CCN(c3ncnc4c3cnn4-c3ccccc3)CC2)cc1 | 18.9 | 53.0* | . | -8.6 | 19.1 | 17.2
CCN(CC)Cc1cc(NC2=NS(=O)(=O)c3ccccc32)ccc1OC(=O)c1ccccc1 | -0.6 | 98.5* | 29.6 | 3.8 | 6.1 | -4.3
Cc1cc(NC(=O)CCC(=O)N(CC(=O)NC2CCCC2)c2ccc(C(C)C)cc2)no1 | 7.8 | . | 4.5 | -13.2 | 9.9 | 0.3
COCC(C)n1c(C)cc(C(=O)COC(=O)c2ccc(N3CCCC3=O)cc2)c1C (configuration not stated) | -5.8 | 68.5* | 13.0 | -22.9 | 11.0 | -10.2
O=C(c1cc(-c2ccncc2)nc2ccccc12)N1CCN(S(=O)(=O)/C=C/c2ccccc2)CC1 | 42.4 | 97.5* | 9.2 | -0.3 | 11.9 | 1.1
CCNc1nc(NC(C)(C)C)nc(N2CCCCC2)n1 | 48.6 | 95.1* | 21.3 | -31.5 | 36.3 | 42.5
CCNc1nc(C(=O)O)nc(N2CCOCC2)n1 | -13.7 | -8.7 | -15.4 | 5.1 | -6.4 | 3.6
C=C(C)Cn1c(-c2ccncc2)n[nH]c1=S | -10.5 | -7.4 | -5.7 | 16.2 | 22.6 | 3.3
CS(=O)(=O)Nc1nc2n(n1)C(c1ccccc1)CC(c1ccccc1)N2 (configuration not stated) | 15.1 | . | . | -13.4 | 10.3 | -5.7
Cc1cccc(NC(=O)[C@H](Cc2ccccc2)NC(=O)OCc2ccccc2)c1 | -0.8 | 70.8* | 22.6 | 4.1 | 2.1 | -17.1
O=[N+]([O-])c1ccc(S(=O)(=O)Nc2ccc(-c3csc(-c4ccccc4)n3)cc2)cc1 | 65.6* | 21.8 | 1.5 | 14.4 | 1.7 | 41.9
COc1ccc(NC(=O)c2c3c(nc4ccccc24)CCN(Cc2ccccc2)C3)c(OC)c1 | 45.8 | 1.8 | 9.8 | 0.7 | 30.9 | 13.2
COc1ccc(OC)c2sc(N3CCN(C(=O)c4ccc([N+](=O)[O-])s4)CC3)nc12 | 66.7* | . | . | -4.2 | 7.9 | -6.8
CSc1ccccc1C(=O)C1CCCN(Cc2cnn(-c3ccccc3)c2)C1 (configuration not stated) | 74.2* | 73.1* | 20.9 | 7.5 | 13.4 | -12.5
CCOC(=O)c1c(NC(=O)CN2CCOCC2)sc(C(=O)NC)c1C | -4.5 | 5.0 | 8.2 | 5.7 | 15.7 | ?
